Drawing on ChEMBL document CHEMBL1157291, “Discovery of bacterial fatty acid synthase inhibitors from a Phoma species as antimicrobial agents using a new antisense-based strategy” (J Nat Prod, 2006), this text covers MIC, Activity and IC50 for 5 molecules.

What is called MIC is the smallest concentration in the dilution series that meets the test's criterion for growth inhibition. Read a high MIC as a less susceptible organism. One may read the IC50 as the point on the concentration scale where inhibition reaches its midpoint. High values mean a need for much substance, low ones inhibition by little substance.

In brackets after ≈: the same amount, converted by molar mass.

Assay [1] relates to Staphylococcus aureus. Put plainly: Antimicrobial activity against Staphylococcus aureus MB2865 after 20 hrs. The format is functional. Put shortly:
(§1)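 MIC determination: cells inoculated at 10^5 CFU/mL, incubated at 37 °C for 20 h with 2-fold serial dilutions of compound in growth medium; MIC taken as lowest concentration inhibiting growth.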

The subject of assay [2] is Staphylococcus aureus. Put plainly: Antimicrobial activity against Staphylococcus aureus RN450 transfected with plasmid SI-1941 bearing antisense to FabF assessed as drug level at which a zone formation after 18 hrs. It is filed as functional. In outline:
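Agar two-plate differential sensitivity assay: S. aureus RN450 carrying fabF antisense plasmid, with a vector-only control strain. Overnight LB cultures with 34 µg/mL chloramphenicol at 37 °C were inoculated 1:1000 (of OD 3.0) into LB agar with 0.2% glucose and 15 µg/mL chloramphenicol, plus 50 mM xylose for the antisense strain only. Samples were added to wells and incubated 18 h at 37 °C. MDC is the lowest 2-fold dilution giving a zone in the sensitive strain with a 5 mm zone differential over the control strain.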

A short description of assay [3]: Inhibition of Staphylococcus aureus FAS2. Put shortly: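 Partially purified S. aureus protein containing all FAS enzymes (1.26 µg) was preincubated 20 min at room temperature with serial dilutions of compound. Reactions were started with [2-14C]malonyl-CoA (4 µM final), run 90 min at 37 °C, stopped with perchloric acid, and read by scintillation in phospholipid-coated flash plates. IC50 was determined.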

The test system of assay [4] is Escherichia coli. Put plainly: Antimicrobial activity against wild type Escherichia coli after 20 hrs. It is filed as functional. Put shortly: (§2)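 Broth MIC: cells at 10^5 CFU/mL were incubated at 37 °C for 20 h with 2-fold serial dilutions of compound in growth medium. The MIC was taken as the lowest concentration inhibiting growth.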
For a further assay, the system named is Enterococcus faecium. Put plainly: Antimicrobial activity against vancomycin-resistant Enterococcus faecium CL5791 after 20 hrs. The format is functional. Put shortly:
as §1

Assay [5] has as its system Escherichia coli. Put plainly: Antimicrobial activity against envA transfected Escherichia coli after 20 hrs. It is filed as functional. In outline: as §2
Another assay has as its system Enterococcus faecalis. Put plainly: Antimicrobial activity against vancomycin-sensitive Enterococcus faecalis CL8516 after 20 hrs. The format is functional. Put shortly:
as §2

Assay [6] has as its system Staphylococcus aureus. Put plainly: Antimicrobial activity against methicillin-resistant Staphylococcus aureus COL after 20 hrs. It is filed as functional. In outline: as §1

As for `C/C=C/C/C=C/CCC(=O)[C@H]1O[C@H]1C(N)=O` [CERULENIN], inhibition of growth against Staphylococcus aureus [1] (MIC) required 64 µg/mL (≈ 287 µM). Further, the Activity in the assay with Staphylococcus aureus [2] turned out to be 32 µg/mL. In addition, the IC50 in assay [3] came out at 1.5 µg/mL (≈ 6.72 µM).
Take `CCC(O)C#CC#CC=C=CCCCCC(=O)O` (configuration not stated) [PHOMALLENIC ACID A]: the minimum inhibitory concentration (MIC) against Escherichia coli [4] was over 250 µg/mL; in the assay on Enterococcus faecium it was over 250 µg/mL; against Staphylococcus aureus [1], 250 µg/mL (≈ 1010 µM); against Escherichia coli [5], 31.3 µg/mL (≈ 127 µM); with Enterococcus faecalis, over 250 µg/mL; against Staphylococcus aureus [6], 250 µg/mL (≈ 1010 µM). Also, the Activity in the assay with Staphylococcus aureus [2] amounted to 0.63 µg/mL. In assay [3], this molecule came in with an IC50 of 22 µg/mL (≈ 89.3 µM).
Turning to `CCCC#CC#CC=C=CCCCCCCC(=O)O` [PHOMALLENIC ACID B], the minimum inhibitory concentration (MIC) with Escherichia coli [4] is over 100 µg/mL; in the assay on Enterococcus faecium it was over 100 µg/mL; against Staphylococcus aureus [1], 7.8 µg/mL (≈ 30.2 µM); in the assay on Escherichia coli [5], 25 µg/mL (≈ 96.8 µM); in the assay with Enterococcus faecalis, over 100 µg/mL; against Staphylococcus aureus [6] it was 12.5 µg/mL (≈ 48.4 µM). In addition, in the assay with Staphylococcus aureus [2], the Activity is 0.31 µg/mL. Moreover, the IC50 in assay [3] is 3.4 µg/mL (≈ 13.2 µM).
As for `CCCC#CC#CC=C=CCCCCCCCC(=O)O` [PHOMALLENIC ACID C], the MIC was over 100 µg/mL in the assay with Escherichia coli [4]; over 100 µg/mL against Enterococcus faecium; 3.9 µg/mL (≈ 14.3 µM) in the assay on Staphylococcus aureus [1]; 12.5 µg/mL (≈ 45.9 µM) against Escherichia coli [5]; over 100 µg/mL against Enterococcus faecalis; 3.9 µg/mL (≈ 14.3 µM) against Staphylococcus aureus [6]. For the same molecule, the Activity in the assay on Staphylococcus aureus [2] was 0.15 µg/mL. In addition, the IC50 in assay [3] came to 0.77 µg/mL (≈ 2.83 µM).
In the case of `C=C/C(C)=C/[C@@]1(C)SC(=O)C(C)=C1O` [THIOLACTOMYCIN], the MIC against Escherichia coli [4] is over 250 µg/mL; in the assay with Enterococcus faecium, over 250 µg/mL; in the assay on Escherichia coli [5], over 250 µg/mL; against Enterococcus faecalis, over 250 µg/mL; with Staphylococcus aureus [6], 64 µg/mL (≈ 304 µM).
